In ChEMBL document CHEMBL1142416, “Pharmacological exploitation of the peroxisome proliferator-activated receptor gamma agonist ciglitazone to develop a novel class of androgen receptor-ablative agents” (J Med Chem, 2008):
pIC50: −log10 of the molar value. Active and inactive are the calls of the source. The calls are words filed in the database; no cut-off is given here.

Tests used:
LNCaP [1] = experiment: Suppression of androgen receptor protein expression in human LNCaP cells at 30 uM by Western blotting; format: functional, cell-based
Method in brief: (§1)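 LNCaP cells (1×10⁶/T25 flask) were exposed in 10% FBS-supplemented medium; dose series ran 72 h. Protein extracts were resolved on 10% SDS-PAGE and transferred to nitrocellulose, then blocked in 5% milk/TBST. Blots were probed overnight at 4°C with mouse anti-AR or anti-β-actin (1:1000), then HRP goat anti-mouse (1:2500, 1 h), and detected by enhanced chemiluminescence.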

LNCaP [2] = experiment: Suppression of androgen receptor protein expression in human LNCaP cells at 60 uM by Western blotting; format: functional, cell-based; method in brief: as §1
LNCaP [3] = experiment: Suppression of androgen receptor mRNA expression in human LNCaP cells at 60 uM by RT-PCR; format: functional, cell-based
Method in brief: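 LNCaP cells (1×10⁶/T25 flask) were treated in 10% FBS-supplemented medium for various times. Total RNA was isolated and 6 μg reverse-transcribed. AR and β-actin (reference) were amplified by PCR with gene-specific primers, and products were resolved on 1.5% agarose gels.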

LNCaP [4] = experiment: Induction of apoptosis in human LNCaP cells assessed as caspase 7 activation after 72 hrs; format: functional, cell-based
Method in brief: (§2)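 LNCaP cells were treated over a dose range for 72 h. Lysates were prepared with protease/phosphatase inhibitors and run on 10% SDS-PAGE, then transferred to nitrocellulose. PARP cleavage and caspase-3 and caspase-7 processing were detected by immunoblot with chemiluminescence.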

LNCaP [5] = experiment: Inhibition of androgen receptor protein expression in human LNCaP cells after 72 hrs by Western blotting; format: functional, cell-based; method in brief: as §1
LNCaP [6] = experiment: Inhibition of androgen receptor mRNA expression in human LNCap cells after 72 hrs; format: functional, cell-based; details: in the assay text read “protein expression” for “mRNA expression”
LNCaP [7] = experiment: Induction of apoptosis in human LNCaP cells assessed as PARP cleavage after 72 hrs; format: functional, cell-based; method in brief: as §2
LNCaP [8] = experiment: Induction of apoptosis in human LNCaP cells assessed as caspase 3 activation after 72 hrs; format: functional, cell-based; method in brief: as §2
LNCaP [9] = experiment: Cell cycle arrest in human LNCaP cells assessed as accumulation at S phase at 5 uM after 72 hrs; format: functional
Method in brief: (§3)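 LNCaP cells were plated at 2.5 × 10⁶ cells/well and treated at the stated concentrations for 72 h. They were washed in PBS, trypsinized and fixed in ice-cold 80% ethanol overnight at 4°C. Staining used propidium iodide (50 μg/ml) with RNase A (100 units/ml) in PBS. Phase distribution was measured by flow cytometry; values are the mean of two independent determinations.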

LNCaP [10] = experiment: Cell cycle arrest in human LNCaP cells assessed as accumulation at S phase at 7.5 uM after 72 hrs; format: functional; method in brief: as §3
LNCaP [11] = experiment: Cell cycle arrest in human LNCaP cells assessed as accumulation at S phase at 1 uM after 72 hrs; format: functional; method in brief: as §3
LNCaP [12] = experiment: Cell cycle arrest in human LNCaP cells assessed as accumulation at G2/M phase at 2.5 uM after 72 hrs; format: functional; method in brief: as §3
LNCaP [13] = experiment: Cell cycle arrest in human LNCaP cells assessed as accumulation at subG1 phase at 5 uM after 72 hrs; format: functional; method in brief: as §3
LNCaP [14] = experiment: Cell cycle arrest in human LNCaP cells assessed as accumulation at S phase at 10 uM after 72 hrs; format: functional; method in brief: as §3
LNCaP [15] = experiment: Cell cycle arrest in human LNCaP cells assessed as accumulation at G2/M phase at 10 uM after 72 hrs; format: functional; method in brief: as §3
LNCaP [16] = experiment: Cell cycle arrest in human LNCaP cells assessed as accumulation at G2/M phase at 7.5 uM after 72 hrs; format: functional; method in brief: as §3
LNCaP [17] = experiment: Cell cycle arrest in human LNCaP cells assessed as accumulation at G1 phase at 10 uM after 72 hrs; format: functional; method in brief: as §3
LNCaP [18] = experiment: Decrease in androgen receptor protein expression in human LNCaP cells at 5 uM after 48 hrs by immunocytochemical method; format: functional, cell-based
Method in brief: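 LNCaP cells were seeded on coverslips (2.5 × 10⁵/well) for 24 h, then exposed to 5 μM for 48 h. They were fixed and permeabilized with 0.1% Triton X-100 in PBS for 1 h. Mouse anti-AR (1:100) was applied for 12 h at room temperature, then Alexa Fluor 488 goat anti-mouse IgG (1:100) for 2 h. Nuclei were counterstained with DAPI and slides imaged by microscopy.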

LNCaP [19] = experiment: Cell cycle arrest in human LNCaP cells assessed as accumulation at G1 phase at 5 uM after 72 hrs; format: functional; method in brief: as §3
LNCaP [20] = experiment: Cell cycle arrest in human LNCaP cells assessed as accumulation at G1 phase at 1 uM after 72 hrs; format: functional; method in brief: as §3
LNCaP [21] = experiment: Antitumor activity against androgen responsive human LNCaP cells by MTT assay at 72 hrs; format: functional, cell-based
Method in brief: (§4)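 LNCaP or PC-3 cells were seeded at 6000/well in 10% FBS RPMI 1640 for 24 h. They were then treated at various concentrations in 5% FBS RPMI 1640 for 48 or 72 h, with DMSO-matched controls. MTT (0.5 mg/ml) was added for 2 h at 37°C and the dye solubilized in DMSO. A570 was read in six replicates, and IC50 was taken from dose-response.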

LNCaP [22] = experiment: Cell cycle arrest in human LNCaP cells assessed as accumulation at G2/M phase at 1 uM after 72 hrs; format: functional; method in brief: as §3
LNCaP [23] = experiment: Cell cycle arrest in human LNCaP cells assessed as accumulation at G1 phase at 2.5 uM after 72 hrs; format: functional; method in brief: as §3
LNCaP [24] = experiment: Cell cycle arrest in human LNCaP cells assessed as accumulation at S phase at 2.5 uM after 72 hrs; format: functional; method in brief: as §3
LNCaP [25] = experiment: Cell cycle arrest in human LNCaP cells assessed as accumulation at G2/M phase at 5 uM after 72 hrs; format: functional; method in brief: as §3
PC-3 [26] = experiment: Antitumor activity against androgen non-responsive human PC3 cells by MTT assay at 48 hrs; format: functional, cell-based; details: PC-3, 48 h; method in brief: as §4
PC-3 [27] = experiment: Antitumor activity against androgen non-responsive human PC3 cells by MTT assay at 72 hrs; format: functional, cell-based; details: PC-3, 72 h; method in brief: as §4
LNCaP [28] = experiment: Cell cycle arrest in human LNCaP cells assessed as accumulation at subG1 phase at 1 uM after 72 hrs; format: functional; method in brief: as §3
LNCaP [29] = experiment: Cell cycle arrest in human LNCaP cells assessed as accumulation at subG1 phase at 7.5 uM after 72 hrs; format: functional; method in brief: as §3
LNCaP [30] = experiment: Cell cycle arrest in human LNCaP cells assessed as accumulation at subG1 phase at 2.5 uM after 72 hrs; format: functional; method in brief: as §3
LNCaP [31] = experiment: Cell cycle arrest in human LNCaP cells assessed as accumulation at subG1 phase at 10 uM after 72 hrs; format: functional; method in brief: as §3
LNCaP [32] = experiment: Antitumor activity against androgen responsive human LNCaP cells by MTT assay at 48 hrs; format: functional, cell-based; method in brief: as §4
LNCaP [33] = experiment: Cell cycle arrest in human LNCaP cells assessed as accumulation at G1 phase at 7.5 uM after 72 hrs; format: functional; method in brief: as §3

With `CC1(COc2ccc(/C=C3\SC(O)=NC3=O)cc2)CCCCC1` the Activity (LNCaP [1]) was “Active”.

With `CC1(COc2ccc(CC3SC(=O)NC3=O)cc2)CCCCC1` (configuration not stated) the Activity (LNCaP [2]) was “Active” and the Activity (LNCaP [3]) was “Active”.

In the case of `CC1(CN2C(=O)S/C(=C\c3cc(Br)c(O)c(Br)c3)C2=O)CCCCC1`, the Activity (LNCaP [4]) was “Dose-dependent effect”, the pIC50 (LNCaP [5]) was 5.40 and the Activity (LNCaP [6]) was “Active”. For the same compound, the Activity (LNCaP [7]) was “Dose-dependent effect” and the Activity (LNCaP [8]) was “Dose-dependent effect”.

For `CC1(CN2C(=O)SC(Cc3ccc(O)c(C(F)(F)F)c3)C2=O)CCCCC1` (configuration not stated), the Activity (LNCaP [5]) was “Dose-dependent effect”.

With `CC1(CN2C(=O)S/C(=C\c3ccc(O)c(C(F)(F)F)c3)C2=O)CCCCC1` the Activity (LNCaP [9]) was 18%, the Activity (LNCaP [4]) was “Dose-dependent effect” and the Activity (LNCaP [10]) was 15%. It also gave an Activity (LNCaP [11]) of 19%, an Activity (LNCaP [12]) of 14% and an Activity (LNCaP [13]) of 10%. The Activity (LNCaP [14]) was 21%, the Activity (LNCaP [15]) was 0% and the Activity (LNCaP [16]) was 2%. The Activity (LNCaP [17]) was 51%, the Activity (LNCaP [18]) was “Active” and the pIC50 (LNCaP [5]) was 5.70. The Activity (LNCaP [6]) was “Active”, the Activity (LNCaP [19]) was 69% and the Activity (LNCaP [7]) was “Dose-dependent effect”. For the same compound, the Activity (LNCaP [20]) was 66%, the pIC50 (LNCaP [21]) was 5.52 and the Activity (LNCaP [22]) was 14%. The Activity (LNCaP [23]) was 65%, the Activity (LNCaP [8]) was “Dose-dependent effect” and the Activity (LNCaP [24]) was 19%. The Activity (LNCaP [25]) was 3%, the pIC50 (PC-3 [26]) was 4.82 and the pIC50 (PC-3 [27]) was 4.92. The Activity (LNCaP [28]) was 1%, the Activity (LNCaP [29]) was 20% and the Activity (LNCaP [30]) was 2%. For the same compound, the Activity (LNCaP [31]) was 28%, the pIC50 (LNCaP [32]) was 5.10 and the Activity (LNCaP [33]) was 63%.

`CCOc1cc(/C=C2\SC(=O)NC2=O)ccc1OCC1(C)CCCCC1` was tested, and the Activity (LNCaP [5]) was “Dose-dependent effect”.

With `CC1(CN2C(=O)S/C(=C\c3ccc(O)cc3)C2=O)CCCCC1` the Activity (LNCaP [5]) was “Dose-dependent effect”.

`CC1(COc2cccc(/C=C3\SC(=O)NC3=O)c2)CCCCC1` was tested, and the Activity (LNCaP [5]) was “Dose-dependent effect”.
